Bioassay records as filed in PubChem BioAssay.
Rows were chosen to be rich in hits. Some 0.58% of all compounds tested hit in one or more screens of this group.
FXIIa mix inh – inhibitors of human coagulation factor XIIa, pooled mixtures; actives 0.2% (n = 62,000); purified FXIIa, fluorogenic substrate; inhibition, % at 5 µM; AID 684;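 also: 0% = enzyme without compound and 100% = no enzyme blank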
MMP13 inh – blocks human MMP13 activity; actives 0.07% (n = 65,000); P45452; inhibition, % at 4 µM; MMP-13 fTHP FRET cleavage, Mca fluorescence;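 active = inhibition above the mean of compound-free control plate wells plus 3 SD, cut at about 14% in these data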;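 also: 0% = DMSO wells and 100% = wells with reference MMP-13 inhibitor after basal subtraction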
C1s block – human complement C1s inhibition | purified C1s, fluorogenic AMC substrate, pooled mixtures | P09871 | mean inhibition % of two 10-compound mixtures (stronger effect = higher value), % at 5 µM (by protocol) | actives 0.16% (n = 62,000);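 active = inhibition above 20% in each of the two 10-compound mixture wells holding the compound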;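 also: 0% = enzyme wells lacking compound mixture and 100% = no-enzyme blank wells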
Cathepsin G inh – cathepsin G (human) inhibition. actives 0.2% (n = 62,000). inhibition, % at 5 µM (by protocol). purified enzyme, AMC-tetrapeptide fluorescence, pooled mixtures. P08311;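 active = inhibition above 20% in each of the two mixture wells holding the compound; inactive = inhibition of 20% or less in either well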;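 also: 0% = enzyme control without mixture and 100% = blank lacking enzyme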
AP complement – alternative pathway complement inhibition, orthogonal assay. Human serum alternative complement pathway, LPS-coated ELISA, C3 deposition; tested in compound mixtures. inhibition, % at 5 µM. actives 0.08% (n = 62,000);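 active = inhibition above 30% in each of the two pooled mixtures holding the compound, so the lower value exceeds 30%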;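 also: 0% = serum in Mg-EGTA without compound and 100% = EDTA serum blank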
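Test system: human serum complement alternative pathway, C3 deposition onto LPS / Medium: Mg2+-EGTA GVB++ buffer containing human serum at 1:15 dilution / Probe or stimulus: Plate-bound LPS / Times: 1 h at 37 °C / Signal: ELISA with HRP anti-human C3 antibody, TMB substrate, absorbance 450 nm / Measure: percent inhibition / Repeats: two pool placements per compound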
FXIa mix inh – factor XIa (human) inhibition, mixture screen; purified FXIa, fluorogenic substrate, pooled mixtures; P03951; inhibition, % at 5 µM; actives 0.19% (n = 62,000);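 also: each value is inhibition by a whole ten-compound pool holding the compound; 0% = enzyme with no mixture and 100% = wells lacking enzyme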
Numbers without * were called inactive; / = no result given. Rule as the data show it, unless noted: active = inhibition above about 20% (passing the limit was not always enough); inactive = the rest.

SMILES	FXIIa mix inh	MMP13 inh	C1s block	Cathepsin G inh	AP complement	FXIa mix inh
O=C(COC(=O)c1ccc(S(=O)(=O)N2CCCC2)cc1)NCc1ccccc1	-4	0	-1	-11	6	-3
O=C(COC(=O)c1cnccn1)c1ccc(OC(=O)c2ccccc2)cc1	-10	-6	26*	9	26	12
COc1ccc(C2C(C(C)=O)=C(C)N=c3s/c(=C\c4cc(C)n(C)c4C)c(=O)n32)c(OC)c1 (configuration not stated)	-4	18*	18	12	10	10
Cc1c(NC(=O)C2Cc3ccccc3CN2C(=O)c2ccco2)c(=O)n(-c2ccccc2)n1C (configuration not stated)	-9	0	21*	14	6	7
O=c1c2c3c(sc2n2cnnc2n1C1CCCCC1)CCC3	/	20*	/	/	/	/
CC(C)CN(CC(C)C)S(=O)(=O)N1CCC(C(=O)NCc2ccc(F)cc2)CC1	9	2	24*	16	8	8
O=C(c1csc2c1CCCC2)N1CCN(c2ncccn2)CC1	5	-1	-15	5	6	-7
CN(C(=O)COc1cc(=O)n(C)c2ccccc12)c1ccc(Br)cc1	10	10	9	7	8	-2
Cc1ccc(NC(=O)c2ccc(S(=O)(=O)NCC3CCCO3)cc2)cc1 (configuration not stated)	22*	-4	-26	-8	3	-1
Cc1nn(-c2ccc(F)cc2)c2c1cc(C#N)c1nc3ccccc3n12	6	-53	-60	-5	11	-20
COc1ccccc1N=Cc1nc(-c2ccccc2)oc1OC(C)=O	6	-3	9	26*	-5	50*
O=C(NCc1ccc2c(c1)OCO2)c1cccc(C(=O)NCc2ccc3c(c2)OCO3)c1	1	21*	-5	0	17	5
COC(=O)c1ccccc1NC(=O)c1cc2sccc2n1C	3	-20	-5	31*	29	-3
CCCN(c1ccc(C(C)C)cc1)S(=O)(=O)c1c(C)noc1C	35*	1	-1	-1	3	8
CCOC(=O)CSc1nc2ccccc2c(=O)n1C	/	1	/	/	/	/
Clc1ccc(OCc2nn3c(C4CCCCC4)nnc3s2)cc1	5	-2	9	8	5	14
CC(=O)Oc1oc(-c2ccccc2)nc1/C=N/c1ccccn1	/	-5	/	/	/	/
Cc1ccc(SCc2[nH]nc3c2C(c2ccc(C)o2)C(C#N)=C(N)O3)cc1 (configuration not stated)	6	3	-17	48	-15	86*
COc1ccc(C)cc1NC(=O)CSc1nnc(-c2ccccn2)n1Cc1ccco1	4	0	-4	9	1	2
COC(=O)CCC(=O)c1oc2ccccc2c1N	1	-6	4	10	17	2
CCCCNC(=O)CC(=O)Nc1ccccc1C(=O)O	24	-6	-3	8	11	2
COc1ccc(C2C(C(C)=O)=C(C)N=c3s/c(=C\c4ccco4)c(=O)n32)c(OC)c1 (configuration not stated)	1	6	14	9	23	12
O=C(CN1CCOCC1)Nc1cccc(Cl)c1Cl	4	0	14	10	27	6
CCCCn1c(SCC(=O)NC(C)(C)C)nnc1-c1ccco1	21*	4	38	11	19	3
Cc1ccc(SCc2[nH]nc3c2C(c2ccco2)C(C#N)=C(N)O3)cc1 (configuration not stated)	-17	10	-27	-16	-18	-5
SMILES	FXIIa mix inh	MMP13 inh	C1s block	Cathepsin G inh	AP complement	FXIa mix inh
CCN(CCCNC(=O)CCc1nc(-c2ccc(OC)cc2)no1)c1cccc(C)c1	10	3	-34	-7	-4	-4
O=C(O)COCc1nc2ccccc2[nH]1	-11	2	22*	14	12	10
O=C(Oc1ccc(N2C(=O)CCC2=O)cc1)c1ccco1	4	2	1	1	0	-1
O=C(NCc1ccc2c(c1)OCO2)c1cccnc1	0	6	5	4	6	3
COc1ccc(CC(=O)OCc2cc3ccccc3[nH]c2=O)cc1	13	-2	67*	-9	-18	-3
c1cncc(-c2nc3ccccc3o2)c1	11	-13	1	7	16	-4
N#Cc1nc(-c2cccs2)oc1NCc1ccc2c(c1)OCO2	/	-314	/	/	/	/
O=C(Oc1ccc(-n2cnnn2)cc1)c1ccco1	3	4	31*	11	4	7
Fc1cccc(CN2CCN(c3ncccn3)CC2)c1	1	3	10	10	7	3
COc1ccc(-n2c(SCC(=O)N3CCCC3)nc3c([nH]c4ccccc43)c2=O)cc1	12	2	-4	-2	7	0
CCOC(=O)N1CCN(C(=O)CSc2cc(C)nc3c(-c4ccccc4OC)c(C)nn23)CC1	0	0	-4	0	-5	4
CN(C)C=Nc1ncc2c([nH]c3ccccc32)c1C#N	2	-15	13	10	10	9
COC(=O)c1cccc(NC(=O)c2cc3sccc3n2C)c1	4	8	5	8	2	4
Cc1c(NC(=O)C2CCCN2S(=O)(=O)c2ccccc2)c(=O)n(-c2ccccc2)n1C (configuration not stated)	7	-1	10	6	6	9
COc1ccc(S(=O)(=O)N2CCC(C(N)=O)CC2)cc1	-12	7	-8	48	7	31*
COc1ccc(Nc2nc(C)cc(C)c2C(N)=O)c(OC)c1	-15	0	18	9	22	4
CCOC(=O)c1[nH]c2ccc(OC)cc2c1NC(=O)CCN1CCCC(C)C1 (configuration not stated)	/	-85	/	/	/	/
COC(=O)C(NC(=O)c1ccco1)(Nc1nc(C)cs1)C(F)(F)F (configuration not stated)	/	-1	/	/	/	/
CC1(C)Oc2ccc3ccc(=O)oc3c2C(N2CCCCC2)C1O (configuration not stated)	20*	-23	11	12	8	4
CCCCN1C(=O)/C(=C2\SC(N3CCCCC3)=NC2=O)c2ccccc21	8	2	23*	15	10	4
CCOC(=O)Cc1csc(SCn2nnc3ccccc3c2=O)n1	-20	-4	9	11	9	5
O=C1CSC(=Nc2ccc(O)cc2)N1c1ccc(O)cc1	4	-6	9	39*	-2	35
